pIC50: −log10 of the molar value. Activity calls are given as the source filed them. No cut-off for these calls is given here.
How the values were obtained:
[1] = Antiproliferative activity against human HCT116 cells […] by MTT assay; format: functional, cell-based; conditions: HCT-116
[2] = Antiproliferative activity against human U87MG cells after 72 hrs by MTT assay; format: functional, cell-based, U-87MG ATCC; conditions: U-87 MG
In short: (§1)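 Cells kept as monolayers in DMEM with 10% FBS, 5% CO2, 37 °C. Seeded at 3000-5000 cells/well, grown 24 h before dosing. Treated with 100.0, 10.0, 1.0, 0.1 and 0.01 μM of compound for 48 h. MTT (5 mg/ml in medium) added for 4 h, formazan pelleted, dissolved in DMSO, OD read at 490 nm. IC50 derived from inhibition ratios. Three separate experiments, each in triplicate.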

[3] = tested on: A549; assay: Antiproliferative activity against human A549 cells after 72 hrs by MTT assay; format: functional, cell-based; conditions: A549, 72 h; in short: as §1
[4] = tested on: MCF7; assay: Antiproliferative activity against human MCF7 cells […] by MTT assay; format: functional, cell-based
[5] = Antitumor activity against human HCT116 cells xenografted in BALB/C mouse assessed as reduction in tumor volume at 30 mg/kg, po dosed once daily for 14 days; format: functional; conditions: HCT-116, 336 h
In short: (§2)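 Male BALB/C nude mice (SPF, 18-20 g) received 3×10^6 HCT-116 cells subcutaneously in the flank. At 100 mm³ tumours, animals were randomised (8 controls, 5 per drug group). Compound given orally in NMP/PEG300 (1:9) once daily for 14 days; controls got vehicle. Tumour volume (length × width × width/2) recorded every 3-4 days. Sacrifice on day 26, inhibition ratios from tumour volume and weight. Mean ± standard error.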

[6] = Antitumor activity against human HCT116 cells xenografted in BALB/C mouse assessed as reduction in tumor volume at 10 mg/kg, po dosed once daily for 14 days; format: functional; conditions: HCT-116, 336 h; in short: as §2
[7] = tested on: HCT-116; assay: Inhibition of PI3K/Akt signalling in human HCT116 cells assessed as reduction in AKT Ser473 phosphorylation at 1 uM after 1 hr by Western blot method; format: cell-based
In short: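 HCT-116 cells seeded at 1×10^6/well in DMEM with 10% FBS and grown 16 h at 37 °C. Exposed to compound or DMSO for 1 h at 37 °C, then lysed in ice-cold buffer and clarified at 12000 rpm, 20 min, 4 °C. Protein measured by BCA and run on SDS-PAGE. Immunoblotted for AKT, p-Ser473 AKT and β-actin, with chemiluminescent detection and densitometry. Three independent experiments, each in duplicate.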

[8] = tested on: Mus musculus; assay: Toxicity in human HCT116 cells xenografted BALB/C mouse assessed as weight loss at 10 to 30 mg/kg, po dosed once daily for 14 days; format: organism-based, HCT-116; parameters: dose 10-30 mg/kg, route oral; conditions: in vivo, 336 h
In short: (§3)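 Male BALB/C nude mice (18-20 g) carried subcutaneous flank HCT-116 xenografts (3×10^6 cells), randomised at 100 mm³. Compound dosed orally in NMP/PEG300 (1:9) once daily for 14 days; controls got vehicle alone. Body weight recorded every 3-4 days until sacrifice on day 26.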

[9] = tested on: Mus musculus; assay: Toxicity in human HCT116 cells xenografted BALB/C mouse assessed as weight loss at 30 mg/kg, po dosed once daily for 14 days; format: organism-based, HCT-116; parameters: dose 30 mg/kg, route oral; conditions: in vivo, 336 h; in short: as §3

pIC50 [3] | pIC50 [4] | Structure (SMILES) | pIC50 [1] | pIC50 [2] | further results
– | – | COc1c(NS(=O)(=O)c2ccc(F)cc2)cc(-c2ccc3nc(NC(C)=O)nn3c2)cc1C(N)=O | 4.60 | – | –
< 4.30 | < 4.30 | NC(=O)c1cc(-c2ccc3nc(NC(=O)C4CC4)sc3c2)cc(NS(=O)(=O)c2ccc(F)cc2)c1Cl | 4.94 | 4.75 | –
5.77 | 6.30 | COc1c(NS(=O)(=O)c2ccc(F)cc2)cc(-c2ccc3nc(NC(C)=O)sc3c2)cc1C(N)=O | 5.71 | 5.32 | inhibition in vivo at 30 mg/kg [5]: 46.9%; inhibition in vivo at 10 mg/kg [6]: 40.1%; inhibition [7]: Active; Activity [8]: Non-toxic
– | – | COc1c(NS(=O)(=O)c2ccc(F)cc2)cc(-c2ccc3nc(NC(=O)C4CC4)nn3c2)cc1C(N)=O | 4.36 | – | –
– | – | CCOC(=O)CNc1nc2ccc(-c3cc(NS(=O)(=O)c4ccc(F)cc4)c(OC)c(C(N)=O)c3)cc2s1 | < 4.30 | – | –
– | – | COc1c(NS(=O)(=O)c2ccc(C)cc2)cc(-c2ccc3nc(NC(C)=O)nn3c2)cc1C(N)=O | 4.56 | – | –
5.09 | 4.66 | COc1c(NS(=O)(=O)c2ccc(F)cc2)cc(-c2ccc3nc(NC(=O)C4CC4)sc3n2)cc1C(N)=O | 5.60 | 4.69 | –
– | – | COc1c(NS(=O)(=O)C2CC2)cc(-c2ccc3nc(NC(C)=O)nn3c2)cc1C(N)=O | 4.44 | – | –
– | – | COc1c(NS(=O)(=O)c2ccc(Cl)cc2)cc(-c2ccc3nc(NC(C)=O)nn3c2)cc1C(N)=O | 4.50 | – | –
– | – | NC(=O)c1cc(NS(=O)(=O)c2ccc(F)cc2)cc(-c2ccc3nc(NC(=O)C4CC4)sc3c2)c1 | < 4.30 | – | –
– | – | COc1c(NS(=O)(=O)c2ccc(F)cc2)cc(-c2ccn3nc(NC(C)=O)nc3c2)cc1C(N)=O | 4.49 | – | –
6.70 | 6.28 | CC(=O)Nc1nc2ccc(-c3cnc(Cl)c(NS(=O)(=O)c4ccc(F)cc4)c3)cc2s1 | 6.29 | 5.55 | –
– | – | COc1c(NS(=O)(=O)c2ccc(F)cc2)cc(-c2ccn3nc(NC(=O)C4CC4)nc3c2)cc1C(N)=O | < 4.30 | – | –
5.20 | 5.80 | COc1c(NS(=O)(=O)c2ccc(F)cc2)cc(-c2ccc3nc(NC(=O)C4CC4)sc3c2)cc1C(N)=O | 5.70 | 5.54 | –
4.33 | – | COc1c(NS(=O)(=O)C2CC2)cc(-c2ccc3nc(NC(=O)C4CC4)sc3c2)cc1C(N)=O | 4.84 | 5.09 | –
– | – | COc1c(NS(=O)(=O)c2ccc(F)cc2)cc(-c2ccn3nc(N)nc3c2)cc1C(N)=O | < 4.30 | – | –
5.37 | 4.90 | COc1c(NS(=O)(=O)c2ccc(F)cc2)cc(-c2ccc3nc(NC(C)=O)sc3n2)cc1C(N)=O | 5.37 | 4.66 | –
– | – | CC(=O)Nc1nc2ccc(-c3cc(NS(=O)(=O)c4ccc(F)cc4)c(Cl)c(C(N)=O)c3)cn2n1 | < 4.30 | – | –
4.52 | 4.48 | COc1c(NS(=O)(=O)c2ccc(F)cc2)cc(-c2ccc3nc(NC4CC4)sc3n2)cc1C(N)=O | 4.45 | 4.38 | –
7.00 | 6.26 | Cn1c(=O)n(-c2ccc(C(C)(C)C#N)cc2)c2c3cc(-c4cnc5ccccc5c4)ccc3ncc21 [DACTOLISIB] | 6.49 | 5.63 | inhibition in vivo at 30 mg/kg [5]: 24.2%; Activity [9]: Toxic; inhibition [7]: Active
– | – | COc1c(NS(=O)(=O)c2ccc(F)cc2)cc(-c2ccc3nc(NC4CC4)sc3c2)cc1C(N)=O | < 4.30 | – | –
